Compound activity deposited in PubChem BioAssay by several laboratories.
APP 5'UTR act: activators of APP 5'UTR luciferase reporter, primary screen, SH-SY5Y cells; SH-SY5Y APP 5'UTR luciferase reporter, luminescence; zero percent = DMSO vehicle wells; activation, % at 2 µM; 190,000 compounds, 1% hits;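 active means activation above a set limit, based on mean plus 3 SD of controls, cut at about 140% in these data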
STAT3 activator: IL-6 driven STAT3 reporter potentiators, primary screen, U3A cells, luciferase, luminescence, MLSCN library; IL-6 STAT3-luciferase reporter; 100% = signal with IL-6 EC80 alone; activation (% of control), % at 5.6 µM; 190,000 compounds, 0.91% hits;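 active means activation above the screen-wide mean of compound activation plus 3 SD, cut at about 130% in these data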;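 further: 0% = background luminescence of wells with medium and substrate only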
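Material: STAT3-luciferase reporter U3A cells. Controls: IL-6-treated wells, 100% activation. Read-out: % activation versus median of IL-6-stimulated wells. Probe or stimulus: IL-6 stimulus at 33 ng/mL final. Timing: compound 1 h, then IL-6 6 h at 37 °C. Signal: reporter luminescence signal.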
STAT3 inh: IL-6 driven STAT3 reporter inhibitors, primary screen, U3A cells, luciferase, luminescence, MLSCN library; IL-6 STAT3-luciferase reporter; host cell line lacks STAT1; inhibition, % at 5.5 µM; 190,000 compounds, 0.89% hits;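 active means inhibition above the mean inhibition across all screened compounds plus 3 SD, cut at about 44% in these data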;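 further: 0% = DMSO only wells and 100% = 100 µM nifuroxazide control wells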
NF-kB expr up: activators of NF-kB expression in neurons, primary screen, cell-based, HTS | human neuronal cells, NF-kB reporter expression; active compounds read high | fold change at 12.5 µM | 190,000 compounds, 1.6% hits | AID 1239, 2008; in the data active means fold change above about 3.3
STAT1 inh: STAT1 signaling inhibitors, primary screen, cell-based, HTS, luciferase reporter | NIH 3T3 STAT1-luciferase reporter, IFN-gamma, luminescence | inhibition, % at 5.5 µM | 200,000 compounds, 0.35% hits | AID 920, 2007;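 active means inhibition above a set limit, the mean inhibition across all tested compounds plus 3 SD, cut at about 34% in these data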;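 further: 0% = IFN-gamma with DMSO and 100% = IFN-gamma with 300 µM nifuroxazide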
STAT1 activator: STAT1 signaling activators, primary screen, cell-based, HTS, luciferase reporter. NIH 3T3 STAT1-luciferase reporter, IFN-gamma, luminescence; 100% = IFN-gamma alone, no compound. activation (% of control), % at 5.5 µM. 200,000 compounds, 2.6% hits. AID 932, 2007;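 active means activation above the screen-wide mean activation plus 3 SD, cut at about 130% in these data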;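 further: raw ratio to IFN-gamma control signal so 100% means no change and 0% no light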
The depositor's hits bear a star; x = no result given. Sampled rows, rich in hits. Any-hit rate of the full collection: about 4.9%.

SMILES	APP 5'UTR act	STAT3 activator	STAT3 inh	NF-kB expr up	STAT1 inh	STAT1 activator
O=C(NCCCn1ccnc1)c1cc(-c2cccs2)on1	19	123	-26	11*	-51	147*
Cn1c(SCn2nnc3ccccc3c2=O)nc2ccccc2c1=O	-2	107	-6	0.97	9	91
O=C(NCc1ccco1)c1ccc2ccccc2c1	86	90	15	1.4	-37	134*
N#CC1=C(N)Oc2c(oc(CO)cc2=O)C1c1ccsc1 (configuration not stated)	8	104	-6	0.82	-4	104
CCCC(c1nnnn1C(C)(C)C)N1CCN(C(=O)c2ccco2)CC1 (configuration not stated)	-23	97	9	0.97	2	98
CNC(=O)/C(C#N)=C/c1c(N2CC(C)OC(C)C2)nc2ccccn2c1=O (configuration not stated)	5	97	2	1	0	100
CC(C)COc1ccc(-c2nnc(-c3ccncc3)o2)cc1	34	81	26	2.8	-40	136*
c1coc(-c2nnc(NC3=NCCC3)o2)c1	55	110	-8	2.2	-32	129*
Cc1ccc2nc(=O)c(NNc3ccccc3)cnc2c1	18	88	21	1.7	-43	139*
O=C1c2ccccc2C(=O)c2cc(NC(=O)C3CC3)ccc21	139*	102	-4	4.5*	-34	130*
CC(/C=N/NC(=O)c1nn(C)c(C)c1Br)=C\c1ccccc1	29	93	10	2.1	-36	132*
Cc1ccc(NC(=O)Cn2nnc3ccccc32)cc1	57	121	-23	0.94	-31	126
CC(=O)NC(=S)Nc1sc2c(c1C(N)=O)CCC(C)C2 (configuration not stated)	65	98	5	3.5*	-37	132*
COc1ccc(C(=O)NCCC2=CCCCC2)cc1OC	35	103	-7	1.9	-19	117
CCOC(=O)c1c(N2C(=O)CC(Sc3ccccc3C(=O)O)C2=O)sc2c1CCCC2 (configuration not stated)	3	100	10	0.85	4	97
O=C(c1cccc(S(=O)(=O)N2CCOCC2)c1)N(Cc1ccc(F)cc1)Cc1ccco1	1	134*	-29	0.81	1	98
COc1ccc(NC(=S)NCCCCCC(=O)C[N+](=O)[O-])cc1	-2	111	-14	1.1	6	95
CCn1nccc1C(=O)Nc1ccc(Cl)cn1	13	100	4	1.8	-18	116
CC(C)CC(=O)NCCCCc1ccccc1	22	94	8	1.2	-3	102
CN(C)S(=O)(=O)Oc1ccc(C(=O)Nc2cccc(Cl)c2)cc1	123	104	3	2.3	-48	143*
CCCC(=O)Nc1nc2ccc3nc(C)sc3c2s1	21	81	26	2.1	-28	125
COc1ccc(Nc2nc3ccccc3c(=O)s2)c(OC)c1	-1	87	17	0.92	1	99
Cc1ccc(C2=NNC(c3cccc(F)c3)S2)cc1 (configuration not stated)	165*	35	78*	3.4*	48*	55
COc1cc(C(=O)Nc2c(C)cc(C)cc2C)c(Br)c(OC)c1OC	6	103	0	1.2	-6	105
CCc1nc(SCC(=O)Nc2sc(C)c(C)c2C(=O)OC)c2ccccc2n1	-8	112	-13	1.1	9	92
SMILES	APP 5'UTR act	STAT3 activator	STAT3 inh	NF-kB expr up	STAT1 inh	STAT1 activator
S=C(N/N=C/c1ccc2ncccc2c1)Nc1cccnc1	7	44	68*	0.51	39*	64
Cc1ccc2c(c1)NCC(C(=O)NCc1ccccc1)O2 (configuration not stated)	-10	98	2	1.3	3	98
O=C(Nc1ncccn1)c1ccc([N+](=O)[O-])o1	9	80	28	1.6	-22	120
CN1CCC(N(C)C(=O)c2cc(=O)c3ccccc3o2)CC1	-10	102	4	1.1	-4	104
Fc1ccc(-n2nnc(-c3cccnc3Cl)n2)cc1	149*	x	x	5.8*	-45	144*
O=C(c1cc(COc2c(F)cccc2F)on1)N1CCC(c2ccccc2Cl)C1 (configuration not stated)	22	112	-7	1.9	-25	120
